Hits are enriched below; roughly 3.7% of the tested compounds scored in any of these assays.
KCNQ1 act = potentiates or activates the human KCNQ1 potassium channel; CHO-K1 KCNQ1, thallium flux FluxOR fluorescence; stronger effect = higher value; B-score at 10 µM; 310,000 tested, 0.35% active; AID 2648;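 active = fluorescence ratio B-score, a plate-corrected score, at least three library SD, with initial intensity B-score within 5 SD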
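Test system: CHO-K1 cells stably expressing KCNQ1 / Medium: assay buffer / Also added: depolarizing K+/Tl+ stimulus, K2SO4 and Tl2SO4 each 12.5 mM in 5x stock / Incubation: 90 min dye loading and 20 min compound exposure, both at room temperature / Signal: thallium influx via FluxOR fluorescence, kinetic imaging / Evaluation: B score of baseline-normalized fluorescence ratio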
Kir21 block = Kir2.1 (mouse) channel inhibition. HEK293-Kir2.1, FluxOR thallium flux fluorescence; stronger effect = lower value. B-score at 10 µM. 310,000 tested, 0.85% active. AID 1672;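 active = fluorescence ratio B-score at or below minus 3 SD of library scores, with starting-brightness B-score within 2 SD, cut at about -4.2 in these data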;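 note: channel flux triggered by added potassium and thallium sulfate stimulus; B-score of peak minus minimum fluorescence over baseline after thallium stimulus; more negative B-score means stronger Kir2.1 block with less thallium influx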
Target sequence (P35561 whole entry, looked up): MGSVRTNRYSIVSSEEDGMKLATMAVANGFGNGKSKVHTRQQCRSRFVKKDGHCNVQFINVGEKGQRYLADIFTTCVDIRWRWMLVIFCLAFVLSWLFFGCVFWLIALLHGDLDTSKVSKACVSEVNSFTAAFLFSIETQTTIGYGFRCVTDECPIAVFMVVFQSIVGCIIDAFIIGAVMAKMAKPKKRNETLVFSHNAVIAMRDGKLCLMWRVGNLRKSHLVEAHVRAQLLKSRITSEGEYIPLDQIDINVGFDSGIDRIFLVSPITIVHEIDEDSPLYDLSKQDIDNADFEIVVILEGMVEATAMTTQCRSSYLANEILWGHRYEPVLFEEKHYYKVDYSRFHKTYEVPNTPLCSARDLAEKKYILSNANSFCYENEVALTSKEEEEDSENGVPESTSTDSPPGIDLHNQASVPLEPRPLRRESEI
KCNK3 inh = human KCNK3 channel inhibition, primary screen; O14649; CHO-KCNK3 thallium flux, FluxOR fluorescence; stronger effect = lower value; B-score at 10 µM; 340,000 tested, 0.84% active; AID 602410;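 active = B-score under library mean minus 4 SD, starting fluorescence ratio at most library mean plus 5 SD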;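 note: more negative B-score means stronger inhibition of thallium flux through KCNK3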
KCNK9 inh = blocks the human KCNK9 two-pore domain potassium channel; Q9NPC2; HEK293 KCNK9, FluxOR thallium flux fluorescence; stronger effect = lower value; B-score at 10 µM; 310,000 tested, 1.2% active; AID 488922;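 active = ratio B-score over 3 SD below the library mean, with starting fluorescence within 5 SD of its mean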;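 note: negative B-score means less thallium flux so channel inhibition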
hERG protect = compounds protecting human hERG from proarrhythmic drug block | Q12809 | CHO-hERG, FluxOR thallium flux, dofetilide IC70 present | activation (rescue from dofetilide block), less the hit threshold, % at 10 µM | 310,000 tested, 0.51% active | AID 1511;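 active = activation above the mean of controls blocked by dofetilide plus 5 SD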;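 note: thallium influx through hERG after potassium depolarization seen as dye fluorescence rise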
KCNQ1 block = blocks the human KCNQ1 potassium channel | P51787 | CHO-K1 KCNQ1, FluxOR thallium flux fluorescence; stronger effect = higher value | B-score at 10 µM | 310,000 tested, 1.3% active | AID 2642;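 active = compounds whose thallium flux B-score, printed positive for inhibition, exceeds three library SD while starting fluorescence stays within three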;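 note: channel opened by potassium depolarization with thallium stimulus after 20 min compound exposure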
KCNK9 block conf = human KCNK9 inhibitor confirmation | shares compounds with KCNK9 inh | HEK293 KCNK9 cells, FluxOR thallium flux fluorescence | inhibition, % at 10 µM | 4,900 tested, 43% active;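 active = thallium signal inhibited by more than 5 SD of the compound-free buffer control wells, on both duplicate plates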;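 note: 0% = assay buffer control wells without compound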
Kir21 sel = mouse Kir2.1 off-target activity of KCNK9 modulators | shares compounds with KCNK9 inh | Kir2.1 cells, FluxOR thallium flux fluorescence | inhibition, % at 10 µM | 4,900 tested, 4% active | AID 492993;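 active = thallium signal drop more than 5 SD beyond the mean of the no-compound control wells, seen in both duplicate plates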;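 note: signal is fluorescence rise after thallium addition divided by baseline fluorescence; plate controls were assay buffer only for no effect and full block by chlorpromazine control for full effect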
HEK293 Tl ctr = non-induced cell nonspecific activity of KCNK9 modulators; 4,900 tested, 40% active; inhibition, % at 10 µM; non-induced KCNK9-HEK293, FluxOR thallium flux; shares compounds with KCNK9 inh;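 active = thallium signal drop beyond 5 SD of the untreated control mean, on both duplicate plates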;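 note: plate controls were buffer only IC0 wells for no effect and SID17386958 at its maximal inhibitory level for full effect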
The depositor's hits bear a star; i = inactive; nt = no result given.

SMILES	KCNQ1 act	Kir21 block	KCNK3 inh	KCNK9 inh	hERG protect	KCNQ1 block	KCNK9 block conf	Kir21 sel	HEK293 Tl ctr
CCOc1ccc(CCNC(=O)CCOc2cc(C)ccc2C)cc1OCC	i	-5.12*	i	i	-4.1	i	i	i	33.5%*
CCn1cc(/C=C(\NC(=O)c2ccccc2F)C(=O)NCCN2CCOCC2)c2ccccc21	i	1.69	i	i	-11.3	i	i	i	i
CCc1ccc(NC(=O)c2ccc(C3SCC(=O)N3CCc3ccccc3)cc2)cc1 (configuration not stated)	i	0.28	i	i	-12.6	i	i	i	i
Cc1ccc(-c2nn(-c3ccccc3)cc2/C=N/n2c(-c3cccs3)n[nH]c2=S)cc1	i	0.2	i	i	-8.3	i	i	i	i
COc1cccc(OCc2cc(C(=O)NCCc3cccc(C)n3)no2)c1	i	0.22	i	i	-5.7	i	nt	nt	nt
Cc1cc(Cl)ccc1C(=O)C1CCCN(C(=O)c2n[nH]c3c2CCCC3)C1 (configuration not stated)	i	-3.22	i	i	-3.9	i	i	i	i
COC(=O)/N=C(/Cc1ccc(OC)cc1)c1ccc(OC)cc1	i	0.33	i	i	0.5	i	i	i	i
O=C(Nc1cccc(-c2cn3ccccc3n2)c1)c1cccs1	i	0.74	i	-8.52*	-24.7	i	52.0%*	i	i
COc1cccc(NC(=O)[C@H](CC(C)C)NC(=O)N2CCn3c2nc2ccccc23)c1	i	0.32	i	-9.94*	-5.5	i	i	i	i
COc1cc(/C=C(\C#N)c2nc3ccccc3o2)ccc1O	i	-6.87	i	i	-13.2	i	nt	nt	nt
CC(C)Oc1cccc(C(=O)C2CCCN(C(=O)c3cncs3)C2)c1 (configuration not stated)	i	0.03	i	i	-7.0	i	nt	nt	nt
COC(=O)c1sc(NC(=O)CSc2n[nH]c(N)n2)c(C(=O)OC)c1C	i	-1.31	i	i	-11.7	i	nt	nt	nt
Cc1sc2nc(C3CC3)nc(SCC(=O)N3CCc4ccccc4C3)c2c1C	i	-0.72	i	i	-16.3	i	i	i	i
CCOC(=O)c1c(-c2ccccc2)csc1NC(=O)c1cc(-c2ccccc2OC)on1	i	0.32	i	i	-13.5	i	nt	nt	nt
COc1ccccc1NC(=O)Nc1nnc(C(C)c2ccccc2)s1 (configuration not stated)	i	-0.33	i	-10.4*	-11.4	i	55.5%*	i	24.0%*
Cc1ccc(C)c(NC(=O)c2oc(=O)c3ccccc3c2-c2ccccc2)c1	i	-0.93	i	-15.2*	-9.3	i	64.5%*	i	44.0%*
Cn1c(=O)c2nc(-c3ccc(Cl)cc3Cl)oc2c2ccccc21	i	0.87	i	-10.2*	-4.4	i	27.5%*	i	32.5%*
COc1ccc(C(=O)NCCOc2ccccc2Cl)c(OC)c1OC	i	1.16	i	i	-8.6	i	nt	nt	nt
CC(=O)N1N=C(c2ccc(Cl)cc2)OC1c1ccc(C(C)C)cc1 (configuration not stated)	i	2.29	i	i	-6.1	6*	i	i	27.0%*
Cc1cccc(OCCCCCn2ccnc2)c1C	i	-1.34	i	i	-8.1	i	i	i	i
COc1ccc(OC(C)C(=O)N(C)Cc2nc(-c3cccc(C)c3)no2)cc1 (configuration not stated)	i	-1.32	i	i	-11.7	i	i	i	i
Cc1onc(-c2ccccc2Cl)c1C(=O)NCc1cccnc1	i	0.74	i	i	-6.2	i	nt	nt	nt
O=C(COC(=O)c1c2c(nc3ccccc13)CCCCC2)c1ccc(Cl)s1	i	-0.75	i	-13.1*	-5.4	i	46.0%*	i	i
CS(=O)(=O)Cc1ccc(C(=O)N2CCCC2c2cccs2)cc1 (configuration not stated)	i	-0.67	i	i	-14.0	i	nt	nt	nt
O=c1[nH]cnc2c1c(-c1ccccc1)cn2-c1cccc(Cl)c1	i	2.01	i	-12.7*	-3.5	i	51.5%*	i	i
SMILES	KCNQ1 act	Kir21 block	KCNK3 inh	KCNK9 inh	hERG protect	KCNQ1 block	KCNK9 block conf	Kir21 sel	HEK293 Tl ctr
CCCCSc1cnn(-c2ccccc2)c(=O)c1SCCCC	i	0.02	i	-9.88*	-6.6	6*	51.5%*	i	47.5%*
COc1cccc(NC(=O)CSc2nnc(Cc3cccs3)n2-c2ccc(C)cc2)c1	i	0.01	i	i	-6.1	i	nt	nt	nt
COc1ccccc1OCc1nc(C#N)c(N2CC(C)CC(C)C2)o1 (configuration not stated)	i	-0.52	i	i	-6.5	i	i	i	i
S=C(NCCSCc1ccc(Cl)cc1)Nc1ccccc1	i	-3.27	i	i	-16.3	i	nt	nt	nt
COc1c(C)cc(Br)cc1C(=O)Nc1cccc(NC(=O)c2ccco2)c1	i	-0.29	-11*	-10.6*	-14.6	i	67.0%*	i	i
CCc1ccc(CN(Cc2cccnc2)C(=O)/C=C/c2ccc(OC)cc2)cc1	i	1.68	i	i	-14.2	i	i	i	i
CCOC(=O)CSc1nc2ccccc2c(=O)n1CC(C)C	i	-3.02	i	i	-7.5	i	nt	nt	nt
CN(C)S(=O)(=O)Oc1ccsc1C(=O)Nc1ccccc1Cl	i	-1.33	i	i	-10.0	i	nt	nt	nt
CC12CCC(C(=O)NCCCN3CCOCC3)(C(Br)C1=O)C2(C)C (configuration not stated)	i	0.54	i	i	-4.9	i	nt	nt	nt
COc1ccc(CN2CC(=O)N(c3cc(Cl)ccc3OC)C2=S)cc1OC	i	1.78	i	i	-0.5	i	nt	nt	nt
Cc1ccc(C(=O)Nc2cc3[nH]c(=O)oc3cc2C)cc1	i	-0.09	i	i	-6.6	i	nt	nt	nt
CCc1nc(SCC(=O)Nc2nnc(CC)s2)c2c(=O)n(C)c(=O)n(C)c2n1	i	-0.18	i	i	-5.0	i	nt	nt	nt
Cc1nc2c(ccc3nc(NC(=O)C(c4ccccc4)c4ccccc4)sc32)s1	i	-0.59	i	-9.84*	-22.6	i	i	i	i

High-throughput results: PubChem BioAssay, Johns Hopkins Ion Channel Center
